For assay [1], the target named is Sigma non-opioid intracellular receptor 1 (Cavia porcellus, UniProt Q60492). Put plainly: Displacement of [3H](+)-pentazocine from guinea pig brain sigma 1 receptor. (Loss of bound radioactivity is the signal in a displacement assay; it reports binding, not function.)
Assay [2] is described as follows: Displacement of [3H]DTG rom guinea pig brain sigma 2 receptor. Further details: species or system Cavia porcellus.
The species named for assay [3] is Rattus norvegicus. Put plainly: Increase in TG-2 expression in albino Wistar rat primary astroglial cells at 25 uM after 24 hrs. The format is functional. The method, boiled down:
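Primary Wistar rat astrocytes at 14 DIV were exposed to ligand 25 µM for 24 h. Densitometric percentage of TG-2 versus untreated control; HUVEC extract as positive control. Mean ± SD of four experiments.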

For assay [4], the species on record is Rattus norvegicus. In words: Increase in TG-2 expression in albino Wistar rat primary 14 DIV astroglial cell at 25 uM after 24 hrs by CLSM analysis. The format is functional. The method, boiled down: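 Astrocytes at 14 DIV were treated with 25 µM for 24 h and fixed in 4% paraformaldehyde for 20 min. They were blocked with 1% normal serum for 1 h, then incubated overnight with anti-TG-2 monoclonal (1:500), followed by FITC and TRITC anti-IgG (1:64, 2 h each). Confocal imaging at fixed settings measured cytosolic and nuclear fluorescence intensity versus control after nonspecific subtraction.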

For assay [5], the species on record is Rattus norvegicus. Put plainly: Decrease of caspase 3 cleavage in albino Wistar rat primary astroglial cells at 25 uM after 24 hrs relative to control. It counts as functional. The method, boiled down: (§1)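 Primary astrocytes from 1–2-day-old Wistar rat brains were grown 14 DIV, then exposed to ligand 25 µM for 24 h. Cells were lysed and sonicated, and 30 µg protein was run on 10% SDS-PAGE. Mean ± SD of four experiments; t test.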

Assay [6] in a line: Increase in apoptosis in albino Wistar rat primary 14 DIV astroglial cells at 25 uM after 24 hrs by TUNEL assay relative to control. It counts as functional. The method, boiled down: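 Astrocytes at 14 DIV were treated 24 h at 25 µM. TUNEL labelling with fluorescein-dUTP at free 3′-OH DNA ends; apoptotic cells appear green (FITC), nonapoptotic cells red (PI). Apoptotic cells were counted against all cells in 10 random fields per dish and expressed as a percentage.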

The species named for assay [7] is Rattus norvegicus. Put plainly: Activity at sigma 2 receptor in rat astroglial cells. It counts as cell-based.
Assay [8] is filed under the species Rattus norvegicus. In words: Increase of caspase 3 cleavage in albino Wistar rat primary astroglial cells at 25 uM after 24 hrs relative to control. It counts as functional. The method, boiled down:
as §1

Active and inactive are the calls of the source. No cut-off for these calls is given here.

Sequence of Sigma non-opioid intracellular receptor 1 (Q60492 whole entry): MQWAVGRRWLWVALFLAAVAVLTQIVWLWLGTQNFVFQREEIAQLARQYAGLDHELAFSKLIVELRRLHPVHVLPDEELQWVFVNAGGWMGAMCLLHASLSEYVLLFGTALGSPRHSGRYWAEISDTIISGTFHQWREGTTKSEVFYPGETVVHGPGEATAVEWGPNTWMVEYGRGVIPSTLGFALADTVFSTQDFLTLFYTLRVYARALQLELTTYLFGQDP

One may read the Ki as a measure of affinity in units of concentration, obtained from inhibition or displacement. A low value points to higher affinity. Regarding `COC(=O)C1(c2ccccc2)CC1CN1CCN(c2ncccn2)CC1` (stereo not given), the Ki was 3090 nM in assay [1] and > 10000 nM in assay [2].
For `COC(=O)C1(c2ccccc2)CC1CN1CCC(Cc2ccccc2)CC1` (stereo not given), in that order: 2.2 nM and 13.2 nM.
`COC(=O)C1(c2ccc([N+](=O)[O-])cc2)CC1CN1CCN(c2ccccn2)CC1` (stereo not given): the Ki in assay [1] was 769 nM; in assay [2], > 10000 nM.
On to `COC(=O)C1(c2ccc(N)cc2)CC1CN1CCN(c2ncccn2)CC1` (stereo not given), for which the inhibition constant (Ki) was > 10000 nM in assay [1] and 3590 nM in assay [2].
For the compound `CN(C)CCN(C)CCc1ccc(Cl)c(Cl)c1`, in the assay filed under Rattus norvegicus [3], the outcome was inactive. In addition, the result in the assay filed under Rattus norvegicus [4] and in the assay filed under Rattus norvegicus [5] was Active. Further, the Ratio in assay [6] stood at 7%. In addition, in the assay filed under Rattus norvegicus [7] (filed as agonist), the Activity entry is “Agonist”.
For `COC(=O)C1(c2ccc(C)cc2)CC1CN1CCN(c2ccccn2)CC1` (stereo not given), the Ki is 497 nM in assay [1] and 2170 nM in assay [2].
Regarding `COC(=O)C1(c2ccc(C)cc2)CC1CN1CCC(Cc2ccccc2)CC1` (stereo not given), the Ki in assay [1] amounted to 0.97 nM; in assay [2], 8.9 nM.
For `COC(=O)C1(c2ccc([N+](=O)[O-])cc2)CC1CN1CCN(c2ncccn2)CC1` (stereo not given), in that order: 619 nM and > 10000 nM.
For `O=C(CCCN1CCC(O)(c2ccc(Cl)cc2)CC1)c1ccc(F)cc1`, the result in the assay listed under Rattus norvegicus [4] was Active. Also, the Activity entry in the assay filed under Rattus norvegicus [7] (filed as agonist) is “Agonist”.
In assay [2], `CC[C@H]1C[C@H]2C[C@H]3c4[nH]c5ccc(OC)cc5c4CCN(C2)[C@@H]13` [IBOGAINE] returned a Ki of 9310 nM. The outcome in the assay filed under Rattus norvegicus [3], in the assay filed under Rattus norvegicus [4] and in the assay listed under Rattus norvegicus [8] was Active. Further, the Ratio in assay [6] stood at 95%. Moreover, the Activity result in the assay filed under Rattus norvegicus [7] (filed as agonist) is “Agonist”.
Turning to `CC[C@H]1C[C@@H]2C[C@H]3c4[nH]c5ccc(OC)cc5c4CCN(C2)[C@@H]13` [IBOGAINE], the Ki in assay [1] was determined as 250 nM.
On to `COC(=O)C1(c2ccc(C)cc2)CC1CN1CCN(c2ncccn2)CC1` (stereo not given), for which the figures for the Ki in assay [1] and in assay [2] were 353 nM and 3360 nM, respectively.
Consider `COC(=O)C1(c2ccc(Cl)cc2)CC1CN1CCN(c2ccccn2)CC1` (stereo not given), for which the results for the Ki in assay [1] and in assay [2] were 707 nM and 2400 nM, respectively.
In assay [2], `Cc1ccccc1NC(=N)Nc1ccccc1C` [DITOLYLGUANIDINE] had a Ki of 49 nM.
Turning to `COC(=O)C1(c2ccc([N+](=O)[O-])cc2)CC1CN1CCC(O)(c2ccccc2)CC1` (stereo not given), the Ki in assay [1] came out at 1.9 nM; in assay [2] it was 18 nM.
For the compound `COC(=O)C1(c2ccc(OC)cc2)CC1CN1CCN(c2ccccn2)CC1` (stereo not given), the results for the Ki in assay [1] and in assay [2] were 1260 nM and > 10000 nM, respectively.
Regarding `COC(=O)C1(c2ccc([N+](=O)[O-])cc2)CC1CN1CCC(Cc2ccccc2)CC1` (stereo not given), the Ki in assay [1] came out at 0.68 nM; in assay [2], 9 nM.
`COC(=O)C1(c2ccc(Cl)cc2)CC1CN1CCC(O)(c2ccccc2)CC1` (stereo not given): the Ki in assay [1] came out at 1.7 nM; in assay [2], 19 nM.
In assay [2], `CC(C)=CCN1CC[C@]2(C)c3cc(O)ccc3C[C@H]1[C@H]2C` [(+)-PENTAZOCINE] registered a Ki of 1540 nM. Besides, the outcome in the assay listed under Rattus norvegicus [5] was Active. Further, in the assay listed under Rattus norvegicus [7], the outcome was inactive.
Consider `COC(=O)C1(c2ccc(N)cc2)CC1CN1CCN(c2ccccn2)CC1` (stereo not given), for which the Ki in assay [1] and in assay [2] was > 10000 nM in each case.
As for `COC(=O)C1(c2ccc(Cl)cc2)CC1CN1CCN(c2ncccn2)CC1` (stereo not given), the Ki in assay [1] was 350 nM; in assay [2], 2710 nM.
Regarding `COC(=O)C1(c2ccc(OC)cc2)CC1CN1CCC(Cc2ccccc2)CC1` (stereo not given), the Ki worked out at 1 nM in assay [1] and 14 nM in assay [2].
The corresponding values for `COC(=O)C1(c2ccccc2)CC1CN1CCC(O)(c2ccccc2)CC1` (stereo not given) are 3.1 nM and 34 nM.
The corresponding values for `COC(=O)C1(c2ccc(OC)cc2)CC1CN1CCN(c2ncccn2)CC1` (stereo not given) are 2030 nM and > 10000 nM.
Consider `COC(=O)C1(c2ccccc2)CC1CN1CCN(c2ccccn2)CC1` (stereo not given), for which the Ki in assay [1] was determined as 1330 nM; in assay [2] it was 6290 nM.
For `COC(=O)C1(c2ccc(OC)cc2)CC1CN1CCC(O)(c2ccccc2)CC1` (stereo not given), in that order: 3.1 nM and 53 nM.
The corresponding values for `COC(=O)C1(c2ccc(Cl)cc2)CC1CN1CCC(Cc2ccccc2)CC1` (stereo not given) are 0.82 nM and 11.9 nM.

For the origin of these results see ChEMBL document CHEMBL1142963, “Novel sigma receptor ligands: synthesis and biological profile” (J Med Chem, 2007).
